Key:
Human glioma T98G cells [1] = assay: Dark cytotoxicity; format: cell-based; settings: read-out: dark toxicity IC50, CellTiter Blue assay, concentrations up to 400 μM, overnight
hCMEC/D3 cells = assay: In vitro BBB model permeability; format: in vitro ADME, human; settings: hCMEC/D3 monolayer, 1 mg/mL in HBSS, up to 60 min
Procedure, shortened: (§1)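 hCMEC/D3 brain endothelial cells grown 48 h on 0.4 μm PET transwell inserts in EBM-2 with 5% FBS, hydrocortisone, ascorbic acid, lipid concentrate, HEPES, bFGF. Test compound or lucifer yellow reference (1 mg/mL in HBSS, pH 6.7–7.8) added apically; basolateral HBSS. 37 °C, 5% CO2; lower chamber sampled at 0, 30, 60 min (five replicates). Fluorescence 415/650 nm (LY 420/540); P by clearance principle.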

Human glioma T98G cells [2] = assay: Time-dependent cellular uptake; format: cell-based; settings: 10 μM, over 24 h
Procedure, shortened: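 T98G glioma cells (EMEM, 10% FBS) seeded 10 000/well, grown 36 h, then exposed to 10 μM test compound for 0, 1, 2, 4, 8, 24 h. After PBS wash, cells lysed in 0.25% Triton X-100/PBS; porphyrin fluorescence read at 415/650 nm. Cell number by CyQuant; uptake expressed as nM compound per cell.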

[3] = In vitro BBB model permeability; format: in vitro ADME, human
Procedure, shortened: as §1

For “5,10,15,20-Tetra(p-carboranylmethylthiotetrafluorophenyl)porphyrin [Compound 1]”, the IC50 (Human glioma T98G cells [1]) was over 400 µM, the “Permeability coefficient P × 10^–6” value (hCMEC/D3 cells) was 1.36 ± 0.04 × 10^–6 cm/s and the “time-dependent uptake (in words)” value (Human glioma T98G cells [2]) was “accumulated the fastest”.

In the case of `N=C(N)NCCC[C@@H](NC(=O)[C@H](Cc1ccc(O)cc1)NC(=O)CCOCCOCCOCCNc1c(F)c(F)c(-c2c3nc(c(-c4c(F)c(F)c(SCC56BBBBC(BBB5)BBB6)c(F)c4F)c4ccc([nH]4)c(-c4c(F)c(F)c(SCC56BBBBC(BBB5)BBB6)c(F)c4F)c4nc(c(-c5c(F)c(F)c(SCC67BBBBC(BBB6)BBB7)c(F)c5F)c5ccc2[nH]5)C=C4)C=C3)c(F)c1F)C(=O)N[C@@H](Cc1ccccc1)C(=O)NCCC(N)=O` [Compound 8], the Papp A→B [3] is reported as 1.71 ± 0.06 ×10⁻⁶ cm/s and the “time-dependent uptake (in words)” value (Human glioma T98G cells [2]) is reported as “had the least”.

For lucifer yellow [LY, reference compound], the “Permeability coefficient P × 10^–6” value (hCMEC/D3 cells) was 21.7 ± 0.30 × 10^–6 cm/s.

Source: paper PMC4136688 (Journal of Medicinal Chemistry, 2014)
